Laboratory results reported in ChEMBL document CHEMBL1158182, “Antifungal activity of chalcones: a mechanistic study using various yeast strains” (Eur J Med Chem, 2008).
In brackets after ≈: the same amount, converted by molar mass. Activity calls are given as the source filed them. The rule behind the calls is not given here.

Experiments:
Ogataea angusta [1] = test: Antifungal activity against Hansenula polymorpha 2a with arg1 leu2 ura3 cys1 genotype by agar dilution method; type: functional
Outline: (§1)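 H. polymorpha strains were tested by agar dilution on rich YPD agar at 37 °C. Compound stocks in 96% EtOH were mixed into the medium to give […]. Cells were suspended in water, serially diluted to 10^9, 10^7, 10^5 and 10^3 cells/ml, and applied to the agar with a metal replicator. MIC was read from growth.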

Saccharomyces cerevisiae [2] = test: Antifungal activity against haploid Saccharomyces cerevisiae 10560-6B by agar dilution method; type: functional
Outline: (§2)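 S. cerevisiae and K. lactis strains were tested by agar dilution on rich YPD agar at 30 °C. Compound stocks in 96% EtOH were added to the medium to give […]. Cells were suspended in water, serially diluted to 10^9–10^3 cells/ml, and plated with a metal replicator. MIC was read from growth.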

Ogataea angusta [3] = test: Antifungal activity against Hansenula polymorpha CD1 with ade1 leu2 cds1 genotype by agar dilution method; type: functional; outline: as §1
Ogataea angusta [4] = test: Antifungal activity against Hansenula polymorpha CRD2 with leu2 CDR2 genotype by agar dilution method; type: functional; outline: as §1
Ogataea angusta [5] = test: Antifungal activity against Hansenula polymorpha 2a with cys1 genotype at 20 to 30 uM after 1 day by agar dilution method; type: functional, organism-based
Ogataea angusta [6] = test: Antifungal activity against Hansenula polymorpha M2 with met2 genotype by agar dilution method; type: functional; outline: as §1
Ogataea angusta [7] = test: Antifungal activity against Hansenula polymorpha CTA1 with leu2 cat1 genotype by agar dilution method; type: functional
Outline: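 MICs by agar dilution on rich YPD medium. Compounds were added from 96% EtOH stocks to give final agar concentrations of 20 to 50 (units as printed in the source). Cells were suspended in water, serially diluted to 10^9, 10^7, 10^5 and 10^3 cells/ml, and spotted onto agar with a metal replicator. Incubation was at 37 °C for H. polymorpha and 30 °C for S. cerevisiae.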

Kluyveromyces lactis [8] = test: Antifungal activity against Kluyveromyces lactis 1-6A with MATalpha uraA lys arg genotype by agar dilution method; type: functional; outline: as §2
Ogataea angusta [9] = test: Antifungal activity against Hansenula polymorpha CD2 with ade1 leu2 cds2 genotype by agar dilution method; type: functional; outline: as §1
Ogataea angusta [10] = test: Antifungal activity against Hansenula polymorpha AS2 with gsh2 genotype with cellular density of 10^9 cells/ml at 40 uM by agar dilution method; type: functional, organism-based
Kluyveromyces lactis [11] = test: Antifungal activity against Kluyveromyces lactis 2-19B with MATalpha ura lys arg genotype by agar dilution method; type: functional; outline: as §2
Ogataea angusta [12] = test: Antifungal activity against Hansenula polymorpha MC1 with met2 cys1 genotype by agar dilution method; type: functional; outline: as §1
Ogataea angusta [13] = test: Antifungal activity against Hansenula polymorpha WT1 with ade1 ura3 genotype by agar dilution method; type: functional; outline: as §1
Saccharomyces cerevisiae [14] = test: Antifungal activity against haploid Saccharomyces cerevisiae 2180 by agar dilution method; type: functional; outline: as §2
Ogataea angusta [15] = test: Antifungal activity against Hansenula polymorpha AS1 with gsh1 genotype at 20 to 30 uM after 1 day by agar dilution method; type: functional, organism-based
Ogataea angusta [16] = test: Antifungal activity against Hansenula polymorpha WT2 with ade1 met6 genotype by agar dilution method; type: functional; outline: as §1
Ogataea angusta [17] = test: Antifungal activity against Hansenula polymorpha AS1 with gsh1 genotype with cellular density of 10^9 cells/ml at 40 uM by agar dilution method; type: functional, organism-based
Ogataea angusta [18] = test: Antifungal activity against Hansenula polymorpha AS1 with gsh1 genotype with cellular density of 10^3 cells/ml at >40 uM by agar dilution method; type: functional, organism-based
Saccharomyces cerevisiae [19] = test: Antifungal activity against diploid Saccharomyces cerevisiae 1a by agar dilution method; type: functional; outline: as §2
Saccharomyces cerevisiae [20] = test: Antifungal activity against haploid Saccharomyces cerevisiae YSH1171 by agar dilution method; type: functional; outline: as §2
Ogataea angusta [21] = test: Antifungal activity against Hansenula polymorpha WT1 with cellular density of 10^3 cells/ml at >40 uM by agar dilution method; type: functional, organism-based
Ogataea angusta [22] = test: Antifungal activity against Hansenula polymorpha AS2 with gsh2 genotype at 20 to 30 uM after 1 day by agar dilution method; type: functional, organism-based
Ogataea angusta [23] = test: Antifungal activity against Hansenula polymorpha AU05 with ade3 ura3 genotype by agar dilution method; type: functional; outline: as §1
Saccharomyces cerevisiae [24] = test: Antifungal activity against haploid Saccharomyces cerevisiae YSH1170 by agar dilution method; type: functional; outline: as §2
[25] = Stability of compound in liquid YPD media after 48 hrs by UV spectrophotometry; type: physicochemical
Outline: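 Compound from a 96% EtOH stock was added to liquid YPD to […]. The medium was inoculated with 10^5 cells/ml of H. polymorpha WT1 and incubated at 37 °C. Samples were taken at 24 and 48 h and centrifuged, and compound in the supernatant was measured by absorbance at 308 nm. Controls had no cells. Assays were run in triplicate.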

Ogataea angusta [26] = test: Antifungal activity against Hansenula polymorpha M4 with met4 genotype by agar dilution method; type: functional; outline: as §1
Ogataea angusta [27] = test: Antifungal activity against Hansenula polymorpha WT1 with cellular density of 10^9 cells/ml at 40 uM by agar dilution method; type: functional, organism-based
Ogataea angusta [28] = test: Antifungal activity against Hansenula polymorpha AS1 with arg1 gsh2delta genotype by agar dilution method; type: functional; outline: as §1
Saccharomyces cerevisiae [29] = test: Antifungal activity against haploid Saccharomyces cerevisiae FY4 by agar dilution method; type: functional; outline: as §2
Saccharomyces cerevisiae [30] = test: Antifungal activity against haploid Saccharomyces cerevisiae Sigma 1278b by agar dilution method; type: functional; outline: as §2
Ogataea angusta [31] = test: Antifungal activity against Hansenula polymorpha AS2 with gsh2 genotype with cellular density of 10^3 cells/ml at >40 uM by agar dilution method; type: functional, organism-based
Saccharomyces cerevisiae [32] = test: Antifungal activity against diploid Saccharomyces cerevisiae 29a by agar dilution method; type: functional; outline: as §2
Ogataea angusta [33] = test: Antifungal activity against Hansenula polymorpha WT1 at 20 to 30 uM after 1 day by agar dilution method; type: functional, organism-based
Ogataea angusta [34] = test: Antifungal activity against Hansenula polymorpha CD3 with ade1 leu2 cds3 genotype by agar dilution method; type: functional; outline: as §1
Ogataea angusta [35] = test: Antifungal activity against Hansenula polymorpha R3 with rgh3 genotype by agar dilution method; type: functional; outline: as §1
Saccharomyces cerevisiae [36] = test: Antifungal activity against haploid Saccharomyces cerevisiae 1S by agar dilution method; type: functional; outline: as §2
Ogataea angusta [37] = test: Antifungal activity against Hansenula polymorpha 2a with cys1 genotype with cellular density of 10^3 cells/ml at >40 uM by agar dilution method; type: functional, organism-based
Ogataea angusta [38] = test: Antifungal activity against Hansenula polymorpha 2a with cys1 genotype with cellular density of 10^9 cells/ml at 40 uM by agar dilution method; type: functional, organism-based
Ogataea angusta [39] = test: Antifungal activity against Hansenula polymorpha 2b with arg1 ade1 leu2 genotype by agar dilution method; type: functional; outline: as §1
Ogataea angusta [40] = test: Antifungal activity against Hansenula polymorpha D22 with arg1/arg1 ade1/ADE1 leu2/leu2 URA3/ura3 CYS1/cys1 genotype by agar dilution method; type: functional; outline: as §1
Saccharomyces cerevisiae [41] = test: Antifungal activity against haploid Saccharomyces cerevisiae 1169 by agar dilution method; type: functional; outline: as §2
Kluyveromyces lactis [42] = test: Antifungal activity against Kluyveromyces lactis 2-18B with MATalpha metA1 ura3 leu2 genotype by agar dilution method; type: functional; outline: as §2

O=C(/C=C/c1ccccc1)c1ccccc1 [CHALCONE]
MIC (Ogataea angusta [1]): 25 µg/mL (≈ 120 µM)
MIC (Saccharomyces cerevisiae [2]): > 40 µg/mL
MIC (Ogataea angusta [3]): 30 µg/mL (≈ 144 µM)
MIC (Ogataea angusta [4]): > 40 µg/mL
Activity (Ogataea angusta [5]): Active
MIC (Ogataea angusta [6]): 30 µg/mL (≈ 144 µM)
MIC (Ogataea angusta [7]): 30 µg/mL (≈ 144 µM)
MIC (Kluyveromyces lactis [8]): < 20 µg/mL
MIC (Ogataea angusta [9]): 30 µg/mL (≈ 144 µM)
Activity (Ogataea angusta [10]): inactive
MIC (Kluyveromyces lactis [11]): 25 µg/mL (≈ 120 µM)
MIC (Ogataea angusta [12]): 20 µg/mL (≈ 96 µM)
MIC (Ogataea angusta [13]): 30 µg/mL (≈ 144 µM)
MIC (Saccharomyces cerevisiae [14]): > 40 µg/mL
Activity (Ogataea angusta [15]): Active
MIC (Ogataea angusta [16]): 30 µg/mL (≈ 144 µM)
Activity (Ogataea angusta [17]): inactive
Activity (Ogataea angusta [18]): Active
MIC (Saccharomyces cerevisiae [19]): > 40 µg/mL
MIC (Saccharomyces cerevisiae [20]): > 40 µg/mL
Activity (Ogataea angusta [21]): Active
Activity (Ogataea angusta [22]): Active
MIC (Ogataea angusta [23]): < 20 µg/mL
MIC (Saccharomyces cerevisiae [24]): > 40 µg/mL
Activity [25]: 7.1 µg/mL
MIC (Ogataea angusta [26]): < 20 µg/mL
Activity (Ogataea angusta [27]): inactive
MIC (Ogataea angusta [28]): 20 µg/mL (≈ 96 µM)
MIC (Saccharomyces cerevisiae [29]): > 40 µg/mL
MIC (Saccharomyces cerevisiae [30]): > 40 µg/mL
Activity (Ogataea angusta [31]): Active
MIC (Saccharomyces cerevisiae [32]): > 40 µg/mL
Activity (Ogataea angusta [33]): Active
MIC (Ogataea angusta [34]): 30 µg/mL (≈ 144 µM)
MIC (Ogataea angusta [35]): > 40 µg/mL
MIC (Saccharomyces cerevisiae [36]): > 40 µg/mL
Activity (Ogataea angusta [37]): Active
Activity (Ogataea angusta [38]): inactive
MIC (Ogataea angusta [39]): 30 µg/mL (≈ 144 µM)
MIC (Ogataea angusta [40]): 30 µg/mL (≈ 144 µM)
MIC (Saccharomyces cerevisiae [41]): > 40 µg/mL
MIC (Kluyveromyces lactis [42]): < 20 µg/mL
